Laboratory results as given in ChEMBL document CHEMBL1140759, “Synthesis, anti-Toxoplasma gondii and antimicrobial activities of benzaldehyde 4-phenyl-3-thiosemicarbazones and 2-[(phenylmethylene)hydrazono]-4-oxo-3-phenyl-5-thiazolidineacetic acids” (Bioorg Med Chem, 2008).

Columns and labels:
Vero = test: Inhibition of uninfected african green monkey Vero cells; format: cell-based; conditions: Chlorocebus sabaeus
Toxoplasma gondii [1] = test: Inhibition of intracellular parasite Toxoplasma gondii; format: functional, organism-based
Outline: (§1)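 Infected Vero cultures were exposed to compound at 0.01–30 mM for 24 h, in triplicate per assay. IC50 for infected cells and intracellular parasites was derived by non-linear regression, using trypan blue exclusion.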

Toxoplasma gondii [2] = test: Inhibition of Toxoplasma gondii infected in african green monkey Vero cells; format: functional, organism-based; outline: as §1
Toxoplasma gondii [3] = test: Antiparasitic activity against Toxoplasma gondii infected african green monkey Vero cells at 5 mM assessed as infected cells; format: functional
Outline: (§2)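 Vero cells were infected with RH-strain tachyzoites (5:1 parasite:cell) for 1 h, washed with PBS, and grown 24 h at 37 °C in medium 199 with 5% FCS. Compound was then added for 24 h. Cells were fixed with Bouin's, stained with Giemsa, and at least 400 cells were counted by light microscopy for the percentage infected. Hydroxyurea and sulfadiazine served as references.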

Toxoplasma gondii [4] = test: Antiparasitic activity against Toxoplasma gondii infected african green monkey Vero cells at 0.1 mM assessed as infected cells; format: functional; outline: as §2
Toxoplasma gondii [5] = test: Antiparasitic activity against Toxoplasma gondii infected african green monkey Vero cells at 8 mM assessed as infected cells; format: functional; outline: as §2
Toxoplasma gondii [6] = test: Antiparasitic activity against Toxoplasma gondii infected african green monkey Vero cells at 2 mM assessed as infected cells; format: functional; outline: as §2
Toxoplasma gondii [7] = test: Antiparasitic activity against Toxoplasma gondii infected african green monkey Vero cells at 20 mM assessed as infected cells; format: functional; outline: as §2
Micrococcus luteus = test: Antimicrobial activity against Micrococcus luteus at 300 ug/disc; format: functional; conditions: read-out: IZ
Outline: (§3)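 Disc diffusion on agar plates inoculated with a standardized microbial suspension, with paper discs carrying known compound amounts. DMSO-only discs served as negative controls, and chloramphenicol, rifampicin (bacteria) or nistatin (fungi) as references. The read-out is the mean inhibition zone diameter in mm. Each run was done three times and repeated if results differed.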

Staphylococcus aureus = test: Antimicrobial activity against Staphylococcus aureus at 300 ug/disc; format: functional; conditions: read-out: IZ; outline: as §3
Enterococcus faecalis = test: Antimicrobial activity against Streptococcus faecalis at 300 ug/disc; format: functional; conditions: read-out: IZ; outline: as §3
[8] = tested on: Mycobacterium tuberculosis; test: Antimicrobial activity against Mycobacterium tuberculosis at 300 ug/disc; format: functional; conditions: read-out: IZ
Outline: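 Agar disc diffusion: paper discs loaded with compound placed on agar plates seeded with a standardised microbial suspension. DMSO-only discs served as negative control. Chloramphenicol and rifampicin (bacteria) or nistatin (fungi) gave reference zones. Read-out was mean zone of inhibition diameter (mm). Each experiment was run three times and repeated if results differed.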

Klebsiella pneumoniae = test: Antimicrobial activity against Klebsiella pneumoniae at 300 ug/disc; format: functional; conditions: read-out: IZ; outline: as §3
[9] = tested on: Mycolicibacterium smegmatis; test: Antimicrobial activity against Mycobacterium smegmatis at 300 ug/disc; format: functional; conditions: read-out: IZ; outline: as §3
Bacillus subtilis = test: Antimicrobial activity against Bacillus subtilis at 300 ug/disc; format: functional; conditions: read-out: IZ; outline: as §3
Escherichia coli = test: Antimicrobial activity against Escherichia coli at 300 ug/disc; format: functional; conditions: read-out: IZ; outline: as §3
Mycolicibacterium phlei = test: Antimicrobial activity against Mycobacterium phlei at 300 ug/disc; format: functional; conditions: read-out: IZ; outline: as §3
Saccharomyces cerevisiae = test: Antimicrobial activity against Saccharomyces cerevisiae at 300 ug/disc; format: functional; conditions: read-out: IZ; outline: as §3
Candida [10] = test: Antimicrobial activity against Candida sp. IMUR1224 at 300 ug/disc; format: functional; conditions: read-out: IZ; outline: as §3
Candida albicans = test: Antimicrobial activity against Candida albicans at 300 ug/disc; format: functional; conditions: read-out: IZ; outline: as §3
Candida [11] = test: Antimicrobial activity against Candida sp. IMUR4249 at 300 ug/disc; format: functional; conditions: read-out: IZ; outline: as §3
Candida [12] = test: Antimicrobial activity against Candida sp. IMUR720 at 300 ug/disc; format: functional; conditions: read-out: IZ; outline: as §3

SMILES | IC50 (Vero) [µM] | IC50 (Toxoplasma gondii [1]) [µM] | IC50 (Toxoplasma gondii [2]) [µM] | Activity (Toxoplasma gondii [3]) [%] | Activity (Toxoplasma gondii [4]) [%] | Activity (Toxoplasma gondii [5]) [%] | Activity (Toxoplasma gondii [6]) [%] | Activity (Toxoplasma gondii [7]) [%] | further results
S=C(N/N=C/c1ccccc1)Nc1ccccc1 | 5000 | 4000 | 5000 | 31.83 | 82.5 | 13.52 | 77.82 | 0 | –
S=C(N/N=C/c1cccc(Cl)c1)Nc1ccccc1 | 10000 | 3000 | 7000 | 52.06 | 44.52 | 24.49 | 60.69 | 0 | –
Cc1ccc(/C=N/N=C2\SC(CC(=O)O)C(=O)N2c2ccccc2)cc1 (stereo not given) | 1000 | 50 | 100 | 0 | 39.2 | 0 | 1.23 | 0 | zone of inhibition at 300 µg/disc (Micrococcus luteus): 16 mm; zone of inhibition at 300 µg/disc (Staphylococcus aureus): < 7 mm; zone of inhibition at 300 µg/disc (Enterococcus faecalis): 12 mm; zone of inhibition at 300 µg/disc [8]: < 7 mm; zone of inhibition at 300 µg/disc (Klebsiella pneumoniae): < 7 mm; zone of inhibition at 300 µg/disc [9]: < 7 mm; zone of inhibition at 300 µg/disc (Bacillus subtilis): < 7 mm; zone of inhibition at 300 µg/disc (Escherichia coli): < 7 mm; zone of inhibition at 300 µg/disc (Mycolicibacterium phlei): < 7 mm
S=C(N/N=C/c1ccc(Cl)cc1)Nc1ccccc1 | 10000 | 1500 | 7000 | 38.7 | 70.01 | 21.05 | 34.8 | 0 | –
S=C(N/N=C/c1ccc(Cl)cc1Cl)Nc1ccccc1 | 6000 | 1000 | 2000 | 31.32 | 49.33 | 12.08 | 33.28 | 0 | –
CN(C)c1ccc(/C=N/N=C2\SC(CC(=O)O)C(=O)N2c2ccccc2)cc1 (stereo not given) | 1000 | 50 | 50 | 0 | 50.58 | 0 | 0 | 0 | zone of inhibition at 300 µg/disc (Micrococcus luteus): 10 mm; zone of inhibition at 300 µg/disc (Staphylococcus aureus): < 7 mm; zone of inhibition at 300 µg/disc (Enterococcus faecalis): < 7 mm; zone of inhibition at 300 µg/disc [8]: < 7 mm; zone of inhibition at 300 µg/disc (Klebsiella pneumoniae): < 7 mm; zone of inhibition at 300 µg/disc (Saccharomyces cerevisiae): < 7 mm; zone of inhibition at 300 µg/disc (Candida [10]): < 7 mm; zone of inhibition at 300 µg/disc [9]: < 7 mm; zone of inhibition at 300 µg/disc (Candida albicans): < 7 mm; zone of inhibition at 300 µg/disc (Bacillus subtilis): < 7 mm; zone of inhibition at 300 µg/disc (Escherichia coli): < 7 mm; zone of inhibition at 300 µg/disc (Candida [11]): 16 mm; zone of inhibition at 300 µg/disc (Mycolicibacterium phlei): < 7 mm; zone of inhibition at 300 µg/disc (Candida [12]): < 7 mm
S=C(N/N=C/c1ccc(Cl)c(Cl)c1)Nc1ccccc1 | 6000 | 2000 | 5000 | 21.96 | 49.18 | 4.54 | 38.02 | 0 | –
Cc1ccc(/C=N/NC(=S)Nc2ccccc2)cc1 | 8000 | 3000 | 4000 | 27.84 | 51.08 | 2.96 | 36.78 | 0 | –
COc1cc(/C=N/NC(=S)Nc2ccccc2)cc(OC)c1OC | 10000 | 2000 | 3000 | 24.32 | 76.37 | 23.17 | 72.04 | 0 | –
COc1ccc(/C=N/NC(=S)Nc2ccccc2)c(OC)c1 | 5000 | 2000 | 2000 | 9.2 | 73 | 3.6 | 41.44 | 1.49 | –
Fc1ccc(/C=N/NC(=S)Nc2ccccc2)cc1 | 10000 | 1000 | 2000 | 28 | 46.59 | 19.83 | 35.2 | 0 | –
COc1cc(/C=N/N=C2\SC(CC(=O)O)C(=O)N2c2ccccc2)ccc1O (stereo not given) | 100 | 1000 | 3000 | 3.5 | 46.02 | 0 | 41.96 | 0 | zone of inhibition at 300 µg/disc (Micrococcus luteus): < 7 mm; zone of inhibition at 300 µg/disc (Staphylococcus aureus): < 7 mm; zone of inhibition at 300 µg/disc (Enterococcus faecalis): < 7 mm; zone of inhibition at 300 µg/disc [8]: < 7 mm; zone of inhibition at 300 µg/disc (Klebsiella pneumoniae): < 7 mm; zone of inhibition at 300 µg/disc (Saccharomyces cerevisiae): < 7 mm; zone of inhibition at 300 µg/disc (Candida [10]): < 7 mm; zone of inhibition at 300 µg/disc [9]: < 7 mm; zone of inhibition at 300 µg/disc (Candida albicans): < 7 mm; zone of inhibition at 300 µg/disc (Bacillus subtilis): < 7 mm; zone of inhibition at 300 µg/disc (Escherichia coli): < 7 mm; zone of inhibition at 300 µg/disc (Mycolicibacterium phlei): < 7 mm; zone of inhibition at 300 µg/disc (Candida [12]): < 7 mm
COc1cc(/C=N/NC(=S)Nc2ccccc2)ccc1O | 6000 | 100 | 1000 | 19.3 | 80.05 | 2.6 | 19.7 | 0 | –
Nc1ccc(S(=O)(=O)Nc2ncccn2)cc1 [SULFADIAZINE] | 8000 | 3000 | 3000 | 29.55 | 53.84 | 6.84 | 48.71 | 0 | –
COc1ccc(/C=N/N=C2\SC(CC(=O)O)C(=O)N2c2ccccc2)cc1 (stereo not given) | 6000 | – | 500 | 5.9 | 27.32 | 0 | 4.51 | 0 | zone of inhibition at 300 µg/disc (Micrococcus luteus): 16 mm; zone of inhibition at 300 µg/disc (Staphylococcus aureus): < 7 mm; zone of inhibition at 300 µg/disc (Enterococcus faecalis): < 7 mm; zone of inhibition at 300 µg/disc [8]: < 7 mm; zone of inhibition at 300 µg/disc (Klebsiella pneumoniae): < 7 mm; zone of inhibition at 300 µg/disc (Saccharomyces cerevisiae): < 7 mm; zone of inhibition at 300 µg/disc (Candida [10]): < 7 mm; zone of inhibition at 300 µg/disc [9]: < 7 mm; zone of inhibition at 300 µg/disc (Candida albicans): 15 mm; zone of inhibition at 300 µg/disc (Bacillus subtilis): 11 mm; zone of inhibition at 300 µg/disc (Escherichia coli): < 7 mm; zone of inhibition at 300 µg/disc (Candida [11]): 16 mm; zone of inhibition at 300 µg/disc (Mycolicibacterium phlei): < 7 mm; zone of inhibition at 300 µg/disc (Candida [12]): < 7 mm
Cc1cccc(/C=N/NC(=S)Nc2ccccc2)c1 | 5000 | 2000 | 5000 | 26.86 | 66.23 | 22.72 | 39.82 | 0 | –
CN(C)c1ccc(/C=N/NC(=S)Nc2ccccc2)cc1 | 6000 | 1000 | 2000 | 18.14 | 76.14 | 13.46 | 35.81 | 0 | –
Fc1ccccc1/C=N/NC(=S)Nc1ccccc1 | 4000 | 1000 | 1500 | 14.32 | 91.5 | 29.29 | 28.13 | 0 | –
COc1cccc(/C=N/NC(=S)Nc2ccccc2)c1 | 5000 | 1000 | 2000 | 9.7 | 53.6 | 5.9 | 34.82 | 0 | –
COc1ccc(/C=N/NC(=S)Nc2ccccc2)cc1 | 6000 | 1000 | 2000 | 19 | 50.43 | 12.36 | 29.39 | 0 | –
CC(C)(C)c1cc(/C=N/NC(=S)Nc2ccccc2)cc(C(C)(C)C)c1O | 10000 | 4000 | 5000 | 30.51 | 63.44 | 6.42 | 64.07 | 0 | –
NC(=O)NO [HYDROXYUREA] | 1000 | 100 | 500 | 10.4 | 58.23 | 7.37 | 22.78 | 0 | –
